Measured values taken from article PMC2574552 (Molecular pharmacology, 2008).
Like-named read-outs stand apart in the source and are kept apart here.

Assays:
rat mGluR4 = rat mGluR4 (Rattus norvegicus, UniProt P31423); test: rat mGluR4/GIRK thallium flux assay; format: cell-based; conditions: for Fold shift rmGluR4/GIRK: leftward shift of glutamate concentration-response curve at 30 μM PAM; for % Max rmGluR4/GIRK: maximal potentiated EC20 response vs response to maximal glutamate alone
rat mGluR5 = rat mGluR5 (Rattus norvegicus, UniProt P31424); test: rat mGluR5/HEK calcium fluorescence counterscreen; format: cell-based; conditions: 30 μM; glutamate EC20
Method in brief: (§1)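 Cells were plated on poly-D-lysine plates in DMEM with 10% dialysed FBS, 20 mM HEPES and 1 mM pyruvate: mGluR1/BHK at 15,000 cells/well, mGluR5/HEK at 20,000 cells/well. They were loaded with 1 μM Fluo-4 AM for 45 min at 37°C in HBSS with 20 mM HEPES and 2.5 mM probenecid. […] Peak fluorescence was taken against control and normalised to no-compound response.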

human mGluR4 = human mGluR4 (Homo sapiens, UniProt Q14833); test: human mGluR4/Gqi5/CHO calcium mobilization assay; format: cell-based; conditions: for Fold shift hmGluR4/Gqi5: leftward shift of glutamate concentration-response curve at 30 μM PAM
human mGluR4, sequence (Q14833 33-912): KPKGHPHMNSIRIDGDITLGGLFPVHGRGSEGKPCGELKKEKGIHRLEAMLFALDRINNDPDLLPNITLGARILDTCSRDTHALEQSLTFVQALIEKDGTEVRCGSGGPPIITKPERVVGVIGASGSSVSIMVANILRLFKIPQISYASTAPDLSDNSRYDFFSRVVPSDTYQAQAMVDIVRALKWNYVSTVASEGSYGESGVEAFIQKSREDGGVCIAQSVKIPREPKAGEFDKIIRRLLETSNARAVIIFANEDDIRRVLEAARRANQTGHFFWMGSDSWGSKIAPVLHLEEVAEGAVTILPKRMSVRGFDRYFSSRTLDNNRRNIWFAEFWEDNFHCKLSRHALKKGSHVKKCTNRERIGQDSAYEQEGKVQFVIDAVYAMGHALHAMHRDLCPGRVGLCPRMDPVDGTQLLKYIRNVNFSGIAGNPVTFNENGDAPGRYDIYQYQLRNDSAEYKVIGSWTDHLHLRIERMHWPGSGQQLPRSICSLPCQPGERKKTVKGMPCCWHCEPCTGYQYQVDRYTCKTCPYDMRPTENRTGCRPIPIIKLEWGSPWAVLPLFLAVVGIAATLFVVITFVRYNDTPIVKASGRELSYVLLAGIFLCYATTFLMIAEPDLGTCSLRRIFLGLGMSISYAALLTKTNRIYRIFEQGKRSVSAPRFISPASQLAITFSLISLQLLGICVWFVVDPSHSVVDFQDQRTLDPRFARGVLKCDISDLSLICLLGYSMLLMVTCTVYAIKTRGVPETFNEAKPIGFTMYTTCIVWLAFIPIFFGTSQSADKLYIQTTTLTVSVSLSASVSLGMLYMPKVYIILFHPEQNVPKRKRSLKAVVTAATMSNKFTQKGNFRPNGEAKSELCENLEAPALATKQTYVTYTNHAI

human mGluR2 = human mGluR2 (Homo sapiens, UniProt Q14416); test: human mGluR2 GTPγS binding assay; format: biochemical; conditions: 30 μM; glutamate EC20
human mGluR2, sequence (Q14416 19-872): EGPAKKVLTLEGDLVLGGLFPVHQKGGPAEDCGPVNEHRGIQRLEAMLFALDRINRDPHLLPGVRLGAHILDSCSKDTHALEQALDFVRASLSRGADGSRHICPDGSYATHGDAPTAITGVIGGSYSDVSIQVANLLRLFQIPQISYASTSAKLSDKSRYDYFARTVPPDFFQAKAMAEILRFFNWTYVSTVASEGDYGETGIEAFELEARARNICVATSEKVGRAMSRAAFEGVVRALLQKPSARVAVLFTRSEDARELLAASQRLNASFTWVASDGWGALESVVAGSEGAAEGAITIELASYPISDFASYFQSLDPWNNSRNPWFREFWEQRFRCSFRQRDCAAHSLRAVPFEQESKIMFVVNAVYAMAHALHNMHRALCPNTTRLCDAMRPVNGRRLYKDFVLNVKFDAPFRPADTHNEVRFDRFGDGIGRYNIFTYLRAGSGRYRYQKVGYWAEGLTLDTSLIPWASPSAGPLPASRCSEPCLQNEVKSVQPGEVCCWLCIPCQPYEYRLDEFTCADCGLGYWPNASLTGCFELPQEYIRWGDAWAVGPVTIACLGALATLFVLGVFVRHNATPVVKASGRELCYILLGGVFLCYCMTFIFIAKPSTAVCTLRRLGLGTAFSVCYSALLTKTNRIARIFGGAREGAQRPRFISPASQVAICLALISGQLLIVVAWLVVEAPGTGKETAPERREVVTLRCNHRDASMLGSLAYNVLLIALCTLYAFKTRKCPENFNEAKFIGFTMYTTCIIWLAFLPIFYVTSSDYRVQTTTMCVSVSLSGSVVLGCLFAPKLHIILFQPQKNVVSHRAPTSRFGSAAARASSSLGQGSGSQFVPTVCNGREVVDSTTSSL
Method in brief: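 Nonspecific binding: 10 μM unlabelled GTPγS. Mixes shaken 60 min at room temperature, filtered, washed three times and counted by scintillation. Normalised to no-compound response; mean ± S.E.M.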

rat mGluR7 = rat mGluR7 (Rattus norvegicus, UniProt P35400); test: rat mGluR7/GIRK thallium flux assay; format: cell-based; conditions: 30 μM; L-AP4 EC20
Method in brief: (§2)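 GIRK-coexpressing cells were plated at 15,000/well on poly-D-lysine and grown overnight at 37°C, 5% CO2. They were loaded with 1.7 μM BTC-AM for 1 h at room temperature, then buffer was exchanged. […] Fluorescence was read at 470/540 nm, at 1 Hz for 2 min after agonist. Normalised to no-compound response; mean ± S.E.M.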

rat mGluR1 = rat mGluR1 (Rattus norvegicus, UniProt P23385); test: rat mGluR1/BHK calcium fluorescence counterscreen; format: cell-based; conditions: 30 μM; glutamate EC20
rat mGluR1, sequence (P23385 19-1199): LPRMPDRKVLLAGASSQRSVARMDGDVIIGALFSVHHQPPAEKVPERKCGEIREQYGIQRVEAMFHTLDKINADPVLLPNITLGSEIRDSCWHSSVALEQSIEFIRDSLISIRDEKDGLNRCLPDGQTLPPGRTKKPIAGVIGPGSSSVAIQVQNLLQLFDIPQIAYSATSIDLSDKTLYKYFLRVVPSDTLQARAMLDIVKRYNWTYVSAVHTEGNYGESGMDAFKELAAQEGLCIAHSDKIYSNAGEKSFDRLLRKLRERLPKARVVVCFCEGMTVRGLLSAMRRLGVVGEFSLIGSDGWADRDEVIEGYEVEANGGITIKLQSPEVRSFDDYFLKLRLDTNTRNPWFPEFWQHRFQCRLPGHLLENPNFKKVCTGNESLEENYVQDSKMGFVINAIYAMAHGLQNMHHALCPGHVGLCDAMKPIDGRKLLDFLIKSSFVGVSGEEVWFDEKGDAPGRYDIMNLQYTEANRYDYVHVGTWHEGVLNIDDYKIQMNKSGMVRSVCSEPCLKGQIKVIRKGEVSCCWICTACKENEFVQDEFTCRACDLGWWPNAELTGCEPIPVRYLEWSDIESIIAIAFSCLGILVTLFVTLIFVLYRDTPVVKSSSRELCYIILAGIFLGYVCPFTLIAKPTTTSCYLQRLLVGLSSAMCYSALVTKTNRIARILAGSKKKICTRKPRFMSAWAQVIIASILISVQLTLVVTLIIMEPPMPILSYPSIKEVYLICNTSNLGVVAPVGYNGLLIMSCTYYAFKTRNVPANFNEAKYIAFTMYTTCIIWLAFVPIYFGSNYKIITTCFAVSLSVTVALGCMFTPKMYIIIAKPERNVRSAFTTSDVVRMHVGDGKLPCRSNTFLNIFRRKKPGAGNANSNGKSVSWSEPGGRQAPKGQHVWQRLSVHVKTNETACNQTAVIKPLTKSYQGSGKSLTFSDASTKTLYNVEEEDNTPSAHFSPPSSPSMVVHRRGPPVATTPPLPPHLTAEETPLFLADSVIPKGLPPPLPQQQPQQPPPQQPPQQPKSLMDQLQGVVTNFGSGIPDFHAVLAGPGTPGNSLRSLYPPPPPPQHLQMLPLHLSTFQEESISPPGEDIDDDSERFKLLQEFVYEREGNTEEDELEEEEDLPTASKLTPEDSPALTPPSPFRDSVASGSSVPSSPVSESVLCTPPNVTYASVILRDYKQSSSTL
Method in brief: as §1

rat mGluR8 = rat mGluR8 (Rattus norvegicus, UniProt P70579); test: rat mGluR8/GIRK thallium flux assay; format: cell-based; conditions: 30 μM; glutamate EC20
rat mGluR8, sequence (P70579 34-908): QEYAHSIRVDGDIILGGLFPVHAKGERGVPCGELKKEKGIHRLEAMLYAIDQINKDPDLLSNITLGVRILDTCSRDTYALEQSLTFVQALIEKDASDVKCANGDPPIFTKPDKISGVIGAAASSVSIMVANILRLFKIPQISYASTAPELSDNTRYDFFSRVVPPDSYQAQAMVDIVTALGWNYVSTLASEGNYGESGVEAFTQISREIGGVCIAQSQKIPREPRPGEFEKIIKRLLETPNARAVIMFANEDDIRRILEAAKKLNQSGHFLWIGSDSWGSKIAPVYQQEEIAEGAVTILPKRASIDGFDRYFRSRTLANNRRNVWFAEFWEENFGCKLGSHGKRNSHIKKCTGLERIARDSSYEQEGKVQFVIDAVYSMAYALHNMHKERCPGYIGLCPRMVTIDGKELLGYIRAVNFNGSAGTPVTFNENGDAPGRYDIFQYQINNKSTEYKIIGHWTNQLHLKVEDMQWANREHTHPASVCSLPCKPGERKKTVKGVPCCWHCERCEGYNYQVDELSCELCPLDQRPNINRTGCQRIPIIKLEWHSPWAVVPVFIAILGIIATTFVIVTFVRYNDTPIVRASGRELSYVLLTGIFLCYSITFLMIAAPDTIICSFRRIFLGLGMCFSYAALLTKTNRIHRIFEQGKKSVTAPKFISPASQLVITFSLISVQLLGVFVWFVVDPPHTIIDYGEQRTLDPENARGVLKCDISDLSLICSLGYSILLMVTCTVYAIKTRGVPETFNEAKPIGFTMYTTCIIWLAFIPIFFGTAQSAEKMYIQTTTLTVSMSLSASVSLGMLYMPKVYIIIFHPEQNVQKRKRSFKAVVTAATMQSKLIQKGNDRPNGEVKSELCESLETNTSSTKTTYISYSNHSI
Method in brief: as §2

[1] = solubility in dosing vehicle; format: physicochemical
mGluR4 = conditions: read-out: potency at mGluR4 in vitro; ref Marino et al., 2003; cited from earlier work
[2] = system: reserpine-induced akinesia; test: reversal of reserpine-induced akinesia; format: in vivo; conditions: rat, icv, reserpine 5 mg/kg s.c., 2 h pretreatment
[3] = system: haloperidol-induced catalepsy; test: reversal of haloperidol-induced catalepsy; format: in vivo; conditions: rat, icv
Method in brief: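 Male Sprague-Dawley rats (225−255 g) carried third-ventricle cannulae. They received haloperidol 1.5 mg/kg i.p. in 0.2% lactic acid. At 2 h, cataleptic rats (staying on the bar 45−60 s; forepaw-removal latency timed) got icv either L-AP4 (100−1000 nmol/10 μl, artificial CSF), test compound (31 or 93 nmol/10 μl, aqueous vehicle pH 7.4) or vehicle. Rats were retested at 15, 30 and 60 min; 6 rats/group; Dunnett's test versus vehicle.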

[4] = system: 67 different targets including GPCRs, ion channels, and transporters; test: MDS-Pharma radioligand binding panel; conditions: MDS-Pharma Services; Supplemental Table 2
NMDA receptor = format: cell-based, rat; conditions: n = 5

rat mGluR4, sequence (P31423 33-912): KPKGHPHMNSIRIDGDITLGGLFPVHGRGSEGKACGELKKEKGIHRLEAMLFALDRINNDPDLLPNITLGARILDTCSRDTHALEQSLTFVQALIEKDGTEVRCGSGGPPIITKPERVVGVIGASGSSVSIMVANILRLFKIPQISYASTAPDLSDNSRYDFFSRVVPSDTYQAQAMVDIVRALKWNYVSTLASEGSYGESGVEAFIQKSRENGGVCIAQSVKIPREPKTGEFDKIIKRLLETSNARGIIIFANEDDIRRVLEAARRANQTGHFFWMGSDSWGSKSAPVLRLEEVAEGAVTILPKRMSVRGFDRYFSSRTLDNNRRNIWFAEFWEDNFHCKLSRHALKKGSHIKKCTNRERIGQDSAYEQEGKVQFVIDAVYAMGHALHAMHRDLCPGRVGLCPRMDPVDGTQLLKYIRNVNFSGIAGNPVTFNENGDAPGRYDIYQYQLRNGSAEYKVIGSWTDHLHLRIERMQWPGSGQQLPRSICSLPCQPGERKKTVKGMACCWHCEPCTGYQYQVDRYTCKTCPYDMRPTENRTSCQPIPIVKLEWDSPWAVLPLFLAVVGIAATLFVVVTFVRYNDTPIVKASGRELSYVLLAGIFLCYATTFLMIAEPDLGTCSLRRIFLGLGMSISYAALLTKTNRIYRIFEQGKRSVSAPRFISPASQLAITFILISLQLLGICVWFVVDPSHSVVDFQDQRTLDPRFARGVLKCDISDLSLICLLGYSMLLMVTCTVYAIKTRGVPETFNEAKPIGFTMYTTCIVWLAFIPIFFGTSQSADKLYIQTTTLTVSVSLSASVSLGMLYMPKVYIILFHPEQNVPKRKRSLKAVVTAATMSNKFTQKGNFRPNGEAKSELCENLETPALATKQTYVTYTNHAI

O=C(O)C1CCCCC1C(=O)Nc1cc(Cl)cc(Cl)c1 (centres unmarked) [Compound 2h, 2-(3,5-Dichlorophenylcarbamoyl)cyclohexanecarboxylic acid]
EC50 (rat mGluR4): 560 ± 100 nM
Fold shift rmGluR4/GIRK (rat mGluR4): 7.7±0.6 fold
% Max rmGluR4/GIRK (rat mGluR4): 107.6±6.3%
potentiation of EC20 agonist response, mGluR5 (rat mGluR5): did not potentiate
EC50 (human mGluR4): 750 ± 200 nM
response to compound alone in calcium assay (human mGluR4; 10 μM, absence of glutamate, trace from original HTS): small calcium response
Fold shift hmGluR4/Gqi5 (human mGluR4): 6.5±1.0 fold
improved potency compared to PHCCC (human mGluR4; mGluR4 PAM potency relative to PHCCC): approximately 8 fold
% Max hmGluR4/Gqi5 (human mGluR4; maximal potentiated EC20 response vs response to maximal glutamate alone): 120.0±6.7%
potentiation of EC20 agonist response, mGluR2 (human mGluR2): did not potentiate
potentiation of EC20 agonist response, mGluR7 (rat mGluR7): did not potentiate
potentiation of EC20 agonist response, mGluR1 (rat mGluR1): did not potentiate
potentiation of EC20 agonist response, mGluR8 (rat mGluR8): did not potentiate

N-Phenyl-7-(hydroxyimino)cyclopropa[b]chromen-1a-carboxamide [PHCCC, reference compound]
solubility in vehicle ([1]; vehicle for icv administration): only soluble in vehicles containing high concentrations of DMSO or other relatively toxic vehicles
maximal agonist response, percent of the maximal glutamate response (rat mGluR4; compound alone, no glutamate, observed at 30 μM): −2.3±2.0%
% Max rmGluR4/GIRK (rat mGluR4): 120.3±4.4%
EC50 (mGluR4): ~4000 nM

N[C@@H](CCP(=O)(O)O)C(=O)O [L-AP4, L-(+)-2-amino-4-phosphonobutryic acid, reference compound]
reversal of reserpine-induced akinesia ([2]; 300 and 1000 nmol): significant reversals of akinesia
haloperidol-induced catalepsy ([3]; 100−1000 nmol, dose-dependent, haloperidol 1.5 mg/kg i.p.): significantly decreased

O=C(Nc1cc(Cl)cc(Cl)c1)[C@H]1CCCC[C@H]1C(=O)O (racemic) [VU0155041, (±)-cis-2-(3,5-Dicholorphenylcarbamoyl)cyclohexanecarboxylic acid]
effect on radioligand binding at 67 targets [4]: no effect on binding at any target examined
solubility in vehicle [1]: soluble in an aqueous vehicle
Fold shift rmGluR4/GIRK (rat mGluR4): 4.7±0.4 fold
EC50 (rat mGluR4; read-out: potency at rat mGluR4 (GIRK assay), potentiation of EC20 glutamate): 693 ± 140 nM
Fold shift hmGluR4/Gqi5 (human mGluR4): 6.4±0.7 fold
reversal of reserpine-induced akinesia ([2]; 316 nmol): significant reversal of akinesia
amplitude of NMDA receptor currents (NMDA receptor; 10 μM, p > 0.3): 106.3 ± 5.8 % of control
haloperidol-induced catalepsy ([3]; doses of 31 and 92 nmol, effects still present 30 min after infusion): significantly decrease

O=C(O)C1CCCCC1C(=O)Nc1cc(Cl)cc(Cl)c1 [(1R, 2S)]
potency and efficacy of single cis-enantiomers (human mGluR4; mGluR4, assay not specified, data not shown): equal potency and efficacy

C[C@@H](CN1CCC(Cc2ccccc2)CC1)[C@@H](O)c1ccc(O)cc1 [Ro25−6981, (αR,βS)-α-(4-hydroxyphenyl)-β-methyl-4-(phenylmethyl)-1-piperidinepropanol, reference compound]
peak amplitude of NMDAR currents (NMDA receptor; 1 μM, p < 0.003): 53.1 ± 8.5 % of control

N[C@@H](CCC(=O)O)C(=O)O [glutamate, L-glutamate, reference compound]
EC50 (rat mGluR4): 9200 ± 1200 nM

O=C(O)[C@@H]1CCCC[C@H]1C(=O)Nc1cc(Cl)cc(Cl)c1 (racemic) [VU0155040, (±)-trans-2-(3,5-Dichlorophenylcarbamoyl)cyclohexanecarboxylic acid]
Fold shift rmGluR4/GIRK (rat mGluR4): 2.5±0.5 fold
Fold shift hmGluR4/Gqi5 (human mGluR4): 3.0±0.3 fold
